A selection: hits, their analogues and other compounds. The true share with any hit is near 2%.
NR1D1 modulator = modulators of human Rev-erb alpha DNA binding | Rev-erbα–FITC-DNA binding, fluorescence polarization, 90 min | 370,000 tested, 0.79% active | P20393 | AID 1259318 | activity, % at 10 µM;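 active means activity above about 14%, limit read from the data; passing the limit was not always enough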;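 further: 0% = DMSO wells with 35 nM protein and 100% = DMSO wells with 750 nM protein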
Neddyl block = blocks human cullin neddylation; 360,000 tested, 0.58% active; calls only at 25 µM; TR-FRET cullin neddylation, biochemical; AID 651699; in the data active means inhibition above about 36%
Target sequence (P61081 whole entry, looked up): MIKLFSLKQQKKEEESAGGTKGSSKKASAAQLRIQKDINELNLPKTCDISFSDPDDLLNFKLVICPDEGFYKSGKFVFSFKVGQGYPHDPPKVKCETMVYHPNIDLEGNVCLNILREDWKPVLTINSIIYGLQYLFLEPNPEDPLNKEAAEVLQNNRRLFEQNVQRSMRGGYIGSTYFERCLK
Target sequence (Q13564 whole entry, looked up): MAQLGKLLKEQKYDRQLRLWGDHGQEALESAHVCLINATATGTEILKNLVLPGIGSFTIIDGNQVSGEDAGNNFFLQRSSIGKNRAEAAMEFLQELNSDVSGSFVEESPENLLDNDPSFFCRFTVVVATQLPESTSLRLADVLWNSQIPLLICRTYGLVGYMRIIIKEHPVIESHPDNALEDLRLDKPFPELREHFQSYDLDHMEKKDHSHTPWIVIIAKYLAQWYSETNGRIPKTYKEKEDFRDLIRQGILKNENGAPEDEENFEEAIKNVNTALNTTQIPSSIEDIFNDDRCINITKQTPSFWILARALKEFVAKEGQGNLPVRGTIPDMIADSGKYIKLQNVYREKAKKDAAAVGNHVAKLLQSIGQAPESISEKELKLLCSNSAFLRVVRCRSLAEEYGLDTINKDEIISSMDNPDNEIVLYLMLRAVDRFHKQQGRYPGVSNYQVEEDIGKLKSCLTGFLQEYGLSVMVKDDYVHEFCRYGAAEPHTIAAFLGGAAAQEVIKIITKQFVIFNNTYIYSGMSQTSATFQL
NR2E3 ag-1 = human photoreceptor-specific nuclear receptor agonism; CHO-S Gal4-NCOR/VP16-NR2E3 two-hybrid, luciferase; inhibition of corepressor binding, % at 3.98 µM; 360,000 tested, 0.35% active; AID 602229;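 active means inhibition above the mean of all tested compounds plus 3 SD, cut at about 70% in these data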;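 further: 0% = DMSO with NR2E3 transfected cells and 100% = cells lacking NR2E3 construct; higher means lower luciferase signal from less NR2E3 corepressor binding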
NR2E3 ag-2 = agonists of human nuclear receptor NR2E3; Q9Y5X4; GST-NR2E3/biotin-RetCOR TR-FRET, 1536-well; inhibition of corepressor binding, % at 4.78 µM; 320,000 tested, 0.12% active; AID 2300;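 active means percent inhibition above the cutoff of mean plus 3 SD of all tested compounds, set per screening campaign, cut at about 20% in these data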;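 further: 0% = DMSO wells and 100% = biotin wells as full block of FRET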
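Material: NR2E3–RetCOR corepressor complex / Incubation: Compound–protein incubation for 5 h at 4 °C / Dosing: compound at 4.8 µM, single dose / Detection: time-resolved FRET / Benchmarks: high control biotin, low control 0.6% DMSO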
PG9 Ab binder = small molecules binding HIV-1 gp120 antibody PG9; TR-FRET gp120-PG9 antibody binding; inhibition, % at 6.7 µM; 360,000 tested, 0.43% active; AID 624416; in the data active means inhibition above about 8.5%
Rev-erbA confirm = Rev-erb alpha (human) modulation, hit confirmation; Rev-erb alpha FITC-DNA binding, fluorescence polarization, 90 min; 3,000 tested, 61% active; shares compounds with NR1D1 modulator; activation, % at 25 µM;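 active means activation at or above a set limit, or at least 3 SD above the negative control mean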;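 further: 0% = 35 nM protein with DMSO and 100% = 750 nM protein high control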
RORg counter = RORgamma DNA-binding activity, dose-response counter-screen; shares compounds with NR1D1 modulator; purified RORgamma protein-FITC-DNA binding, fluorescence polarization; IC50, µM; 910 tested, 8% active;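 active means Compounds whose fitted half-maximal concentration for disrupting protein-DNA binding is below 10 micromolar; the record names Rev-erb in its text, so the target is in doubt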
Numbers without * were called inactive; i = inactive; nt = no result given; ! = a repeat was not active.

SMILES | NR1D1 modulator | Neddyl block | NR2E3 ag-1 | NR2E3 ag-2 | PG9 Ab binder | Rev-erbA confirm | others
CCc1nc2oc3ccc(C)cc3c(=O)c2cc1C(=O)OC | 30* | i | -69 | nt | -2 | 27*
Cc1ccc2cc(C)c(SCC(=O)Nc3ccc(S(=O)(=O)N4CCCC4)cc3)nc2c1 | 27* | i | 7 | 0 | 2 | 19*
CN(C)c1ccc(-c2nnn(CC(=O)NCc3ccc4c(c3)OCO4)n2)cc1 | 15* | i | -47 | 6 | 7 | 7
O=C(/C=C\Nc1ccc(Cl)cn1)c1ccc(Br)cc1 | 67* | i | -52 | -3 | -1 | 10
CCCCOC(=O)CSc1nc(N)c(C#N)c(-c2ccc(OC)cc2)c1C#N | 53* | i | -4 | 0 | -1 | 28*
Cc1oc2c(C)c3oc(=O)c4c(c3cc2c1C)CCCC4 | 30* | i | -11 | 2 | 1 | 1
CCCCOCCCNC(=O)C[C@H]1C[C@@]2(C(=O)OC)C(=C[C@H](C(C)(C)C)O[C@@H]2C)N(Cc2ccccc2)C1=O | -2 | nt | nt | nt | -1 | nt
Cc1ccc2cc(-c3noc(C4CCCCC4)n3)c(=O)[nH]c2c1 | 41* | i | 12 | 3 | 0 | 34* | RORg counter=>40
CC(=O)O[C@@H]1C=C[C@@H](C#Cc2ccc(C(C)(C)C)cc2)O[C@@H]1COC(=O)NCc1ccccc1 | -6 | nt | nt | nt | 0 | nt
CN(C)c1cc(-c2ccc(Cl)c(Cl)c2)oc(=O)c1Cl | 36* | i | -6 | 3 | 0 | -4
CN(C)c1ccc(C(C(=O)NCC2CCCO2)N(C(=O)c2snc(C(N)=O)c2N)c2ccccc2)cc1 (stereo not given) | 38* | i | -22 | -3 | -3 | 10
NC(=O)c1c(NC(=O)CSc2nc3c(c(C(F)(F)F)n2)CCc2ccccc2-3)sc2c1CCCC2 | 13 | i | -5 | -1 | nt | nt
COC(=O)[C@]12C[C@H](CC(=O)NCc3ccc(C)o3)C(=O)N(Cc3ccccc3)C1=C[C@H](COCc1ccccc1)O[C@@H]2C | 1 | nt | nt | nt | nt | nt
Cc1ccc2nc(NC(=O)c3ccc(N4C(=O)CCC4=O)cc3)sc2c1 | -1 | i | -42 | 3 | -1 | nt
CCOc1ccc(-c2cc(C(=O)OC)nc3c2c(=O)n(C)c(=O)n3C)cc1 | 39* | i | -6 | -2 | 1 | 0
O=C(Nc1ccccc1)c1sc(Cl)nc1-c1ccccc1 | -1 | i | -2 | 3 | -1 | nt
COc1cc(NC(=O)c2nccn2C)cc(C(=O)Nc2cccc(C(F)(F)F)c2)c1 | 19*! | nt | -29 | 3 | -2 | 15*
COc1ccc(CN(C)C(=O)[C@@H](Cc2ccccc2)NC(=O)[C@H]2O[C@@H](n3ccc(N)nc3=O)[C@H](O)[C@@H]2O)cc1OC | -5 | nt | nt | nt | -1 | nt
O=C1CCC[C@H]2C[C@H](NCc3ccc(Cl)c(C(F)(F)F)c3)CC[C@]23CCCN13 | -9 | nt | nt | nt | nt | nt
COC(=O)c1ccc2c(=O)[nH]c(COC(=O)CCC(=O)c3ccc(Cl)cc3)nc2c1 | 20* | i | -20 | 5 | 6 | 6
CNC(=O)CSc1nc(-c2ccccc2)c(-c2ccccc2)o1 | 14* | i | -3 | -3 | 0 | 11
O=C(NCc1ccco1)c1ccc(Cn2c(=O)c3sccc3n(Cc3cccc(F)c3)c2=O)cc1 | 34* | i | -21 | 4 | -1 | 37* | RORg counter=>40
CN(C)C(=O)CSc1nc(-c2cccs2)c(-c2cccs2)[nH]1 | 22* | i | -9 | 0 | 0 | 24*
CC(C)CCNC(=O)c1ccc(Cn2c(=S)[nH]c3ccccc3c2=O)cc1 | 29* | i | -25 | 2 | 4 | 26*
Cc1cc(-c2n[nH]c(=S)n2N=Cc2cc(Br)ccc2F)n[nH]1 | -6 | nt | nt | nt | nt | nt
SMILES | NR1D1 modulator | Neddyl block | NR2E3 ag-1 | NR2E3 ag-2 | PG9 Ab binder | Rev-erbA confirm | others
C=CC[C@]12C[C@@]3(O[C@H](C4CCCCC4)N=C3C[C@H](c3ccc(OC)cc3)[C@H]1C)N(Cc1ccncc1)C2=O | 0 | nt | nt | nt | 2 | nt
Cc1ccc(C)c(N2CC(C(=O)Nc3nccs3)CC2=O)c1 (stereo not given) | 1 | i | -5 | 5 | -2 | nt
CCc1ccc([C@@H]2CC=C(C(=O)O)[C@H](c3ccccc3)N2S(=O)(=O)c2ccc(C)cc2)cc1 | -5 | i | -9 | 2 | 1 | nt
CCN(CC(=O)Nc1ccc(NC(C)=O)cc1)C(=O)/C=C/c1ccc(C)o1 | -1 | i | -5 | 1 | -1 | nt
Cc1ccc(S(=O)(=O)N2CC3C(=O)C[C@@H](c4ccccc4)N(S(=O)(=O)c4ccc(CCCOCCOCCNC(=O)OC(C)(C)C)cc4)C3CC2c2ccccc2)cc1 (stereo not given in full) | 3 | i | nt | nt | 0 | nt
O=C(CCCCn1c(=O)[nH]c2ccsc2c1=O)NCc1ccc2c(c1)OCO2 | 4 | i | 0 | 1 | 0 | nt
CC(=O)Nc1ccc(NC(=O)c2cc([N+](=O)[O-])cc([N+](=O)[O-])c2)cc1 | 2 | i | 10 | 4 | -3 | nt
CC1=NN(c2ccccc2)C(=O)/C1=C\C=C1/N(C)c2ccccc2C1(C)C | 79* | i | -14 | 5 | -4 | 87* | RORg counter=8.6*
Cc1nc(N2CCN(c3ccccn3)CC2)c2c(C)c(C(=O)Nc3c(C)cc(Br)cc3C)sc2n1 | 28* | i | 10 | 0 | -2 | -12
CCCS(=O)(=O)NC(=O)C1(C)CCN(C(=O)CSc2ccccc2)C1 (stereo not given) | -9 | i | -1 | nt | 1 | nt
NC(=S)N/N=C/c1ccccc1 | 1 | i | -23 | -3 | -2 | nt
C#CCn1cc(CNC[C@H]2O[C@@H](n3cnc4c(=O)[nH]c(N)nc43)[C@H](O)[C@@H]2O)c2ccccc21 | -6 | i | -11 | nt | -1 | nt
CCOC(=O)N1CCC(NC(=O)c2cc3c(-c4ccc(Cl)cc4)nn(C)c3s2)CC1 | 20* | nt | 5 | 3 | -1 | 19*
CCOC(=O)c1c(NC(=O)c2nc3n(n2)C(C(F)F)CC(C)N3)sc2c1CCCC2 (stereo not given) | 22* | i | -10 | 0 | 0 | 7
COC(=O)[C@H](CC(C)C)N(Cc1cn(Cc2ccc(C)cc2)nn1)S(=O)(=O)c1ccccc1Br | -6 | nt | nt | nt | nt | nt
CCOC(=O)/C(C#N)=C\c1ccc(OCC(=O)Nc2ccc(C)cc2C)c(OC)c1 | 28* | nt | 3 | 3 | 2 | 21*
COc1ccc(-c2cc(C(F)(F)F)c(C#N)c(SCC(=O)Nc3nc(C)co3)n2)cc1 | 47* | i | 3 | 4 | nt | 43* | RORg counter=>40
C=CCC[C@@H](Cc1ccc(F)cc1)C(=O)OC[C@H](C)NC(=O)[C@@H](CC=C)CC(=O)N(CCO)Cc1ccccc1 | 13* | i | -39 | nt | 1 | -5
CC1=Nc2ccccc2/C1=C/c1sc(=S)n(-c2cccc(C(=O)O)c2)c1O | 48* | i | -8 | nt | 0 | 52* | RORg counter=>40
O=C(c1cc([N+](=O)[O-])ccc1N1CCOCC1)N1CCCCC1 | 0 | i | 21 | -3 | -2 | nt
Cc1cc2nc(/C(C#N)=C\c3ccc(-c4ccccc4C(=O)O)o3)[nH]c2cc1C | 42* | i | 2 | 3 | -13 | 30*
